Reference: ChEMBL document CHEMBL4715860 (J Med Chem, 2020)
Active and inactive are the calls of the source. The calls are words filed in the database; no cut-off is given here.

Legend:
[1] = Cmax in C57BL/6J mouse brain at 10 mg/kg, po administered as single dose by mass spectrometry based UHPLC analysis; format: ADME, organism-based; parameters: route oral, dose 10 mg/kg
How it was run: (§1)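 Female C57BL/6J mice, one oral dose of 10 mg/kg in 20% Captisol; plasma and brain levels over time, n = 3 per time point (mean).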

[2] = AUC (0 to 8 hrs) in C57BL/6J mouse plasma at 10 mg/kg, po administered as single dose by mass spectrometry based UHPLC analysis; format: ADME, organism-based; parameters: time < 8 hr, route oral, dose 10 mg/kg; how it was run: as §1
[3] = Elimination half life in C57BL/6J mouse plasma at 10 mg/kg, po administered once a day for 4 consecutive days by mass spectrometry based UHPLC analysis; format: ADME, organism-based; conditions: time 4 day, read-out: beta t1/2 (converted)
How it was run: (§2)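 Female C57BL/6J mice given 10 mg/kg p.o. in 20% Captisol once daily for 4 consecutive days. Plasma and brain sampled after the final dose on day 4, n = 3 per time point.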

[4] = Tmax in C57BL/6J mouse brain at 10 mg/kg, po administered as single dose by mass spectrometry based UHPLC analysis; format: ADME, organism-based
How it was run: (§3)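 Female C57BL/6J mice dosed orally at 10 mg/kg in 20% Captisol, either once or once daily for 4 days with sampling after the last dose on day 4. Plasma and brain concentrations followed over time. Tmax taken from at least 3 time points.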

[5] = Tmax in C57BL/6J mouse plasma at 10 mg/kg, po administered as single dose by mass spectrometry based UHPLC analysis; format: ADME, organism-based; how it was run: as §3
[6] = Elimination half life in C57BL/6J mouse brain at 25 mg/kg, po administered as single dose by mass spectrometry based UHPLC analysis; format: ADME, organism-based; conditions: read-out: beta t1/2 (converted)
How it was run: (§4)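 One oral dose of 25 mg/kg to female C57BL/6J mice. Plasma and brain concentrations followed over time, n = 3 per time point (mean).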

Rattus norvegicus = assay: In vivo inhibition of PI3Kalpha Sprague-Dawley rat assessed as increase in plasma glucose concentration at 5 mg/kg, po measured after 8 hrs by glucoseoxidase-peroxide coupled colorimetric assay; format: functional, organism-based
How it was run: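 Male Sprague Dawley rats dosed orally at 5 mg/kg; plasma insulin and glucose followed over time against vehicle, n = 3, mean ± SEM.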

Mus musculus [7] = assay: In vivo inhibition of mTORC2 signalling pathway in C57BL/6J mouse assessed as reduction in PKB/Akt phosphorylation at Ser473 in brain at 25 mg/kg, po incubated for 30 mins by Western blot analysis; format: functional, organism-based
How it was run: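 Female C57BL/6J mice dosed at 25 mg/kg p.o.; cortex collected 30 min later and lysed. Equal protein run on SDS-PAGE and western blotted for pS6(Ser235/236), pPKB(Ser473) and α-tubulin, detected by HRP secondary antibodies and ECL. Signal expressed as % of control cortex, n = 3, mean ± SEM, unpaired t-test.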

[8] = Metabolic stability in CD1 mouse hepatocytes assessed as parent compound remaining at 5 uM incubated for 3 hrs by LC-MS analysis; format: ADME, cell-based, Hepatocyte; conditions: read-out: Stabilty
How it was run: (§5)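 Cryopreserved primary hepatocytes in suspension (CD-1 mouse, Sprague-Dawley rat, Beagle dog, human). Compound diluted from 10 mM DMSO stock to 5 μM final. Sampled at 0, 15, 60, 90 and 180 min, protein precipitated with ACN plus internal standard, supernatant analysed by LC−MS. Run in duplicate. 7-ethoxycoumarin as positive control. Hepatocyte-free medium incubations as negative control.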

[9] = Tmax in C57BL/6J mouse brain at 25 mg/kg, po administered as single dose by mass spectrometry based UHPLC analysis; format: ADME, organism-based
How it was run: (§6)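 Female C57BL/6J mice given a single oral dose of 25 mg/kg. Plasma and brain levels followed over time (n = 3 per time point, mean). Tmax is the time of maximal concentration.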

[10] = Metabolic stability in human hepatocytes assessed as parent compound remaining at 5 uM incubated for 3 hrs by LC-MS analysis; format: ADME, cell-based, Hepatocyte; conditions: read-out: Stabilty; how it was run: as §5
[11] = Clearance in C57BL/6J mouse plasma at 10 mg/kg, po administered once a day for 4 consecutive days by mass spectrometry based UHPLC analysis; format: ADME, organism-based; conditions: time 4 day; how it was run: as §2
[12] = Tmax in C57BL/6J mouse plasma at 10 mg/kg, po administered once a day for 4 consecutive days by mass spectrometry based UHPLC analysis; format: ADME, organism-based; conditions: time 4 day; how it was run: as §3
[13] = Toxicity in Balb/c nude mouse assessed as change in body weight at 150 mg/kg, po administered once daily for 14 days measured for 7 days starting from post last dose; format: organism-based; conditions: in vivo, 504 h, time 21 day
Mus musculus [14] = assay: In vivo inhibition of mTORC1 signalling in C57BL/6J mouse assessed as reduction in RPS6 phosphorylation at S235/236 residue in brain at 25 mg/kg, po measured after 8 hrs by Western blot analysis; format: functional, organism-based
How it was run: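 Time course in female C57BL/6J mice after 25 mg/kg p.o.: cortex taken at set time points and western blotted for pS6 and pPKB. Signals quantified against α-tubulin as % of control cortex; n = 3 per time point and n = 9 controls. Brain compound level measured in the same mice.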

[15] = AUC (0 to 8 hrs) in C57BL/6J mouse brain at 10 mg/kg, po administered once a day for 4 consecutive days by mass spectrometry based UHPLC analysis; format: ADME, organism-based; parameters: route oral, time 4 day, dose 10 mg/kg; how it was run: as §2
[16] = Elimination half life in C57BL/6J mouse plasma at 25 mg/kg, po administered as single dose by mass spectrometry based UHPLC analysis; format: ADME, organism-based; conditions: read-out: beta t1/2 (converted); how it was run: as §4
[17] = Tmax in C57BL/6J mouse plasma at 25 mg/kg, po administered as single dose by mass spectrometry based UHPLC analysis; format: ADME, organism-based; how it was run: as §6
[18] = Elimination half life in C57BL/6J mouse plasma at 10 mg/kg, po administered as single dose by mass spectrometry based UHPLC analysis; format: ADME, organism-based; conditions: read-out: beta t1/2 (converted); how it was run: as §1
P-glycoprotein = assay: Substrate activity at human P-glycoprotein stably expressed in MDCK cells assessed as efflux ratio at 1 uM measured after 5 to 20 mins by UPLC-MS/MS analysis; format: ADME, cell-based; conditions: MDCK-MDR1, time 5-20 min
How it was run: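 CRISPR canine-MDR1-knockout MDCKII cells stably expressing human MDR1, with the knockout parent line as control. Cells grown 5 days on TransWell filters and preincubated in HBSS 30 min at 37 °C. Compound at 1 μM added apical or basolateral. Receiver sampled at 5, 10 and 20 min; UPLC-MS/MS.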

| SMILES | Cmax [1] [ng/mL] | AUC(0-t) at 8 h [2] [ng·h/mL] | half-life [3] [min] | Tmax [4] [min] | Tmax [5] [min] | half-life [6] [min] | inhibition (Rattus norvegicus) | inhibition (Mus musculus [7]) | remaining at 3 h, 5 µM [8] [%] | Tmax [9] [min] | remaining at 3 h, 5 µM [10] [%] | CL/F [11] [mL/min/kg] | Tmax [12] [min] | Activity [13] | inhibition (Mus musculus [14]) | AUC at 96 h [15] [ng·h/mL] | half-life [16] [min] | Tmax [17] [min] | half-life [18] [min] | efflux ratio at 1 µM (P-glycoprotein) |
| --- | --- | --- | --- | --- | --- | --- | --- | --- | --- | --- | --- | --- | --- | --- | --- | --- | --- | --- | --- | --- |
| C[C@@H]1COCCN1c1nc(-c2cnc(N)cc2C(F)F)nc(N2[C@H](C)COC[C@@H]2C)n1 | 1420 | 2940 | 132 | 30 | 30 | 144 | inactive | Active | 48.4 | 30 | 44 | 64.9 | 30 | Non-Toxic | inactive | 3050 | 144 | 12 | 180 | – |
| C[C@@H]1COCCN1c1nc(-c2cnc(N)cc2C(F)F)nc(N2CCOCC2(C)C)n1 | – | – | – | – | – | – | – | – | – | – | – | – | – | – | – | – | – | – | – | 1.5 |
